Measured values published in ChEMBL document CHEMBL3352338, “Development and biological evaluation of potent and selective c-KIT(D816V) inhibitors” (J Med Chem, 2014).
Active and inactive are the calls of the source. No cut-off for these calls is given here.

Key:
[1] = molecular target: Mast/stem cell growth factor receptor Kit (Homo sapiens, UniProt P10721, D816V); assay: Inhibition of c-KIT D816V mutant (unknown origin)
[2] = molecular target: Mast/stem cell growth factor receptor Kit (Homo sapiens, UniProt P10721); assay: Inhibition of wild type c-KIT (unknown origin)
Chain of Mast/stem cell growth factor receptor Kit (Homo sapiens, UniProt P10721) (P10721 whole entry, canonical isoform): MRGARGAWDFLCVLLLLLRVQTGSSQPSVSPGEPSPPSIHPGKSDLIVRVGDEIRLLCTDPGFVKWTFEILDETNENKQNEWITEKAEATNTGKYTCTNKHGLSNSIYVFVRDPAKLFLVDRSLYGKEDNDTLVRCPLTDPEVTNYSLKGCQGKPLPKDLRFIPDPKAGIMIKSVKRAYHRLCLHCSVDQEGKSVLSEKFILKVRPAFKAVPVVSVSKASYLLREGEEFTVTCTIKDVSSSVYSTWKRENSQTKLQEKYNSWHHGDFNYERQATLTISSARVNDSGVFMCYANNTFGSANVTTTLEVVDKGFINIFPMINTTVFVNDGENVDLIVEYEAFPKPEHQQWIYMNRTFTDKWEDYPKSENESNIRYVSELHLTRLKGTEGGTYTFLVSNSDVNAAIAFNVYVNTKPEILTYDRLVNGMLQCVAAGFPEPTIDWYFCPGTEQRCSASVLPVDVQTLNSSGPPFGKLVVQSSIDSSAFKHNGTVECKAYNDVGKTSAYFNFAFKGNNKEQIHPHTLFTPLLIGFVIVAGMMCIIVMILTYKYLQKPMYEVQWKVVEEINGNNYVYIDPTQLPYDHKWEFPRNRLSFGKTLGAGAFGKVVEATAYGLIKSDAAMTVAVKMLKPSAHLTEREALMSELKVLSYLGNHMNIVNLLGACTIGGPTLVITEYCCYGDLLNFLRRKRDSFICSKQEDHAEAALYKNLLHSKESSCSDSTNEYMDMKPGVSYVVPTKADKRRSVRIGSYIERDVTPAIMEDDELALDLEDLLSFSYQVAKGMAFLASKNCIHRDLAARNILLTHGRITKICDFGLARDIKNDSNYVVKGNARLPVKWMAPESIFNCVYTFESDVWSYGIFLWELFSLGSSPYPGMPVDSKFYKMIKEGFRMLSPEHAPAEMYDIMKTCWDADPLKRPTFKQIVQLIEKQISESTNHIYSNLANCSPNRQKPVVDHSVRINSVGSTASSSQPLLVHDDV

[3] = molecular target: Phosphatidylinositol 4,5-bisphosphate 3-kinase catalytic subunit alpha isoform (Homo sapiens, UniProt P42336); assay: Inhibition of PI3Kalpha (unknown origin)
Chain of Phosphatidylinositol 4,5-bisphosphate 3-kinase catalytic subunit alpha isoform (P42336 whole entry, canonical isoform): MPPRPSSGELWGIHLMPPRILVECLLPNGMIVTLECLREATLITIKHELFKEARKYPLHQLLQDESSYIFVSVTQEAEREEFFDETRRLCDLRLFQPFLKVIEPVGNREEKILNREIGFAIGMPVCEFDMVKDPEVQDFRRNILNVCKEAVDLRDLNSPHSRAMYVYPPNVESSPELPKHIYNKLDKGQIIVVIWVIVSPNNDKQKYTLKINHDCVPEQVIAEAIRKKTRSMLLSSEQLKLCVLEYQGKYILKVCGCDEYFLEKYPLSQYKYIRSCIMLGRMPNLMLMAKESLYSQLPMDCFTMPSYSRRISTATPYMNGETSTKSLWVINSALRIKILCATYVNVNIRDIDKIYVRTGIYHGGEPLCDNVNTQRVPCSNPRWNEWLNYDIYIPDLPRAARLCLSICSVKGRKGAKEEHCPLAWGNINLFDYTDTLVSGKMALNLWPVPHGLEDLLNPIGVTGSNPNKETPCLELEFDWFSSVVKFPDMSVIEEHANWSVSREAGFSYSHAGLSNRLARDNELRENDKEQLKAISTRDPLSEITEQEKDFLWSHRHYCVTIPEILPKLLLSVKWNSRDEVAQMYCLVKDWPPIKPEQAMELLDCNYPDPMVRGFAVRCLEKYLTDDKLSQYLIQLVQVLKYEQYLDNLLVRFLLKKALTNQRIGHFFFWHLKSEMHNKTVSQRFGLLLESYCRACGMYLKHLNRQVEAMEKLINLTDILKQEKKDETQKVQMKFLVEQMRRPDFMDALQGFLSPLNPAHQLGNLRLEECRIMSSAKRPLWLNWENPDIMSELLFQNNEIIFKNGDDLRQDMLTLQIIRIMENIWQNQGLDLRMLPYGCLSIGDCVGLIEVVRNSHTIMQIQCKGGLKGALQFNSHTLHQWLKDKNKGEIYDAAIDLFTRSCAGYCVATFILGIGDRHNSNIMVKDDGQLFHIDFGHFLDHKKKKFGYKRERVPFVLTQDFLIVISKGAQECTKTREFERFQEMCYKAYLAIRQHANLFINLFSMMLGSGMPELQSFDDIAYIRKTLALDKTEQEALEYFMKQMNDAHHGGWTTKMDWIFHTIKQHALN

[4] = molecular target: Signal transducer and activator of transcription 3 (Homo sapiens) (UniProt P40763); assay: Inhibition of STAT3 phosphorylation in imatinib-resistant human HMC-1.2 cells at 5 uM after 1 hr by Western immunoblotting analysis
Chain of Signal transducer and activator of transcription 3 (Homo sapiens) (P40763 whole entry): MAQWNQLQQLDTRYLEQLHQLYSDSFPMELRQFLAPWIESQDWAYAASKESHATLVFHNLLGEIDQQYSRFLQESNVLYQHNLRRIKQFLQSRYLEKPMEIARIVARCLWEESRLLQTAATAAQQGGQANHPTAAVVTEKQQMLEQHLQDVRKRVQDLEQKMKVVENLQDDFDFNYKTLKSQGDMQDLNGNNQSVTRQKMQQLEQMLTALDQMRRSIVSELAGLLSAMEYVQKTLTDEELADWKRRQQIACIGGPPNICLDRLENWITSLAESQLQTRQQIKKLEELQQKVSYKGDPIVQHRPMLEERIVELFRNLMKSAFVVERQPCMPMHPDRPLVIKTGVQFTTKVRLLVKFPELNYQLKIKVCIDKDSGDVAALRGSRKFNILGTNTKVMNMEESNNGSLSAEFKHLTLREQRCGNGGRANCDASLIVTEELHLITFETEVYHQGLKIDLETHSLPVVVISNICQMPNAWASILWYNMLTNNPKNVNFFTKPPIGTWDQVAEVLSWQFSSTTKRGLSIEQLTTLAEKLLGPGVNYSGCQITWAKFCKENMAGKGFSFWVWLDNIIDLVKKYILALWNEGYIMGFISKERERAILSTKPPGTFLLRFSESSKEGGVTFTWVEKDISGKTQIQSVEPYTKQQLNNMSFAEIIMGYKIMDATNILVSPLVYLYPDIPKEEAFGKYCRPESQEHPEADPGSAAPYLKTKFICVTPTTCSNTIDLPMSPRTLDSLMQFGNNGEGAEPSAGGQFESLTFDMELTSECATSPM

[5] = Antiproliferative activity against human HMC-1.2 cells carrying V560G, D816V mutant assessed as cell growth inhibition by MTT assay; assay type: functional, cell-based
How it was run: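 Cell viability by MTT assay in imatinib-resistant HMC-1.2 human mast cells (V560G, D816V), 48 h exposure across a range of concentrations.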

Chain of Mast/stem cell growth factor receptor Kit (Homo sapiens, UniProt P10721, D816V) (P10721 26-976 D816V limits assumed): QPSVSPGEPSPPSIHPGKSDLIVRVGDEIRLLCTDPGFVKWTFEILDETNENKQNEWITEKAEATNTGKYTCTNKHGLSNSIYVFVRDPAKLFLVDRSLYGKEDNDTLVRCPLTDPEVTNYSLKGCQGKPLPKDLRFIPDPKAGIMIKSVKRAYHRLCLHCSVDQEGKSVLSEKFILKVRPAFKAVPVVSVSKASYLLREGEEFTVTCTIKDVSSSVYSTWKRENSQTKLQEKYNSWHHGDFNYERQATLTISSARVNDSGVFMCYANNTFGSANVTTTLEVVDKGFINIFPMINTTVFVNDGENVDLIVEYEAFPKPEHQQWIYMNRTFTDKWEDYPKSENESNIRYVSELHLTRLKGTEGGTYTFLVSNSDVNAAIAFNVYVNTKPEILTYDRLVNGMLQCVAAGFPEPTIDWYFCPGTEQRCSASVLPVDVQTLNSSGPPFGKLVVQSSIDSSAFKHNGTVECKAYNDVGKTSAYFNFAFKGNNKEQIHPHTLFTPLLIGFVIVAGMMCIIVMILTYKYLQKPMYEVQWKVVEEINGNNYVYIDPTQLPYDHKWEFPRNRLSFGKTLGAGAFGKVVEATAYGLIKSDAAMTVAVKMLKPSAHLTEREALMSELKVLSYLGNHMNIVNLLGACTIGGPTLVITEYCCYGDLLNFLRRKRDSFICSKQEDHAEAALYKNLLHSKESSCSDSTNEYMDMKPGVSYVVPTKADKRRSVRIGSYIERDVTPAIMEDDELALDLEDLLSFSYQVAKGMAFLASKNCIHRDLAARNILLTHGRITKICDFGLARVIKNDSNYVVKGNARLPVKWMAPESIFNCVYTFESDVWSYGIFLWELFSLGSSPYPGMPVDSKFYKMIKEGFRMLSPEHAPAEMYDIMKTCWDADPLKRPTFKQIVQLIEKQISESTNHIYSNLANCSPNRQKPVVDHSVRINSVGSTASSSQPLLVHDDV

Compound	IC50 [1]	IC50 [2]	IC50 [3]	inhibition [4]	IC50 [5]
Cc1ccc(-c2c[nH]c3ncc(-c4cccc(N)c4)cc23)cc1	> 10000 nM				
COc1ccc(-c2c[nH]c3ncc(-c4cccc(NS(=O)(=O)c5ccccc5)c4)cc23)cc1OC	126 nM				
COc1cccc(-c2c[nH]c3ncc(-c4cccc(N)c4)cc23)c1	670 nM				
COc1ccc(-c2c[nH]c3ncc(-c4ccncc4)cc23)cc1OC	32.1 nM		9.7 µM		
COc1ccc(-c2c[nH]c3ncc(-c4ccc(C#N)cc4)cc23)cc1OC	426 nM		> 10 µM		
Nc1cccc(-c2cnc3[nH]cc(-c4ccccc4N)c3c2)c1	1420 nM				
COc1ccc(-c2c[nH]c3ncc(-c4cncc(NS(=O)(=O)c5ccccc5)c4)cc23)cc1OC	346 nM			Active	
COc1ccc(-c2c[nH]c3ncc(-c4ccccc4C)cc23)cc1OC	785 nM		> 10 µM		
COc1ccc(-c2cnc3[nH]cc(-c4ccc(OC)c(OC)c4)c3c2)c(OC)c1	29.2 nM	5460 nM			
COc1cc(OC)cc(-c2c[nH]c3ncc(-c4cccc(N)c4)cc23)c1	320 nM				
Nc1cccc(-c2cnc3[nH]cc(-c4ccc(Cl)cc4)c3c2)c1	2260 nM				
COc1ccc(-c2c[nH]c3ncc(-c4cccc(N)c4)cc23)cc1	398 nM				
COc1ccc(-c2c[nH]c3ncc(-c4ccccc4)cc23)cc1OC	135 nM		> 10 µM		
Cc1ccc(NC(=O)c2ccc(CN3CCN(C)CC3)cc2)cc1Nc1nccc(-c2cccnc2)n1 [IMATINIB]					17000 nM
Cc1ccc(C(=O)Nc2ccc(CN3CCN(C)CC3)c(C(F)(F)F)c2)cc1C#Cc1cnc2cccnn12 [PONATINIB]					350 nM
COc1ccc(-c2c[nH]c3ncc(-c4cccc(N)c4)cc23)cc1F	104 nM				
COc1ccc(-c2c[nH]c3ncc(-c4cccnc4)cc23)cc1OC	60.1 nM	3330 nM	> 10 µM		
Cc1nc(Nc2ncc(C(=O)Nc3c(C)cccc3Cl)s2)cc(N2CCN(CCO)CC2)n1 [DASATINIB]					820 nM
COc1ccc(-c2c[nH]c3ncc(-c4cccc(NC(C)=O)c4)cc23)cc1OC	65.1 nM	1160 nM			
Nc1cccc(-c2cnc3[nH]cc(-c4cccc(N)c4)c3c2)c1	76.7 nM				

More lines, main results first:

IC50 [1]	IC50 [2]	IC50 [3]	inhibition [4]	Compound	IC50 [5]
26.2 nM	> 10000 nM			COc1cc(N)cc(-c2cnc3[nH]cc(-c4ccc(OC)c(OC)c4)c3c2)c1	
32.1 nM	371 nM	> 10 µM		COc1ccc(-c2cnc3[nH]cc(-c4ccc(OC)c(OC)c4)c3c2)cc1	
28.7 nM	1520 nM			COc1cccc(-c2cnc3[nH]cc(-c4ccc(OC)c(OC)c4)c3c2)c1	
457 nM		> 10 µM		COc1ccc(-c2c[nH]c3ncc(-c4ccc(Cl)cc4)cc23)cc1OC	
571 nM	> 10000 nM	> 10 µM		COc1ccc(-c2c[nH]c3ncc(-c4ccc(C)cc4)cc23)cc1OC	
63.8 nM	> 10000 nM	> 10 µM		COc1ccc(-c2c[nH]c3ncc(-c4cccc(C#N)c4)cc23)cc1OC	
261 nM		> 10 µM		COc1ccc(-c2c[nH]c3ncc(-c4cccc(C)c4)cc23)cc1OC	
10.8 nM		1.45 µM		COc1ccc(-c2c[nH]c3ncc(-c4cncc(N)c4)cc23)cc1OC	
29.2 nM		> 10 µM		COc1ccc(-c2c[nH]c3ncc(-c4cccc(N(C)C)c4)cc23)cc1OC	
13.9 nM	8540 nM			COc1ccc(-c2c[nH]c3ncc(-c4ccc(OCCN5CCOCC5)c(N)c4)cc23)cc1OC	
24.6 nM	> 10000 nM			COc1ccc(-c2c[nH]c3ncc(-c4ccc(C)c(N)c4)cc23)cc1OC	1430 nM
72.8 nM		> 10 µM		COc1ccc(-c2c[nH]c3ncc(-c4ccc(F)cc4)cc23)cc1OC	
67.8 nM	1290 nM			COc1ccc(-c2c[nH]c3ncc(-c4cnc(N)nc4)cc23)cc1OC	
1330 nM		> 10 µM		COc1ccc(-c2c[nH]c3ncc(-c4ccccc4N)cc23)cc1OC	
48.8 nM	10800 nM			COc1ccc(-c2c[nH]c3ncc(-c4ccc5c(c4)OCO5)cc23)cc1OC	
9.1 nM	56.8 nM			COc1ccc(-c2c[nH]c3ncc(-c4ccc(N)cc4)cc23)cc1OC	
102 nM		> 10 µM		COc1ccc(-c2c[nH]c3ncc(-c4cc(F)cc(F)c4)cc23)cc1OC	
520 nM		> 10 µM		COc1ccc(-c2c[nH]c3ncc(-c4cccc(F)c4)cc23)cc1OC	
6.3 nM	1060 nM	> 10 µM		COc1ccc(-c2c[nH]c3ncc(-c4cccc(N)c4)cc23)cc1OC	1680 nM
